Assay results: ChEMBL document CHEMBL4138315, “Synthesis and Evaluation of a Novel Bivalent Selective Antagonist for the Mu-Delta Opioid Receptor Heterodimer that Reduces Morphine Withdrawal in Mice” (J Med Chem, 2018)
The source made the active and inactive calls.

Columns and labels:
Mus musculus [1] = assay: Reduction in morphine dependence expression in chronic morphine dependence ICR mouse model assessed as inhibition of naloxone-precipitated GI effects of withdrawal at 1 nmol, […] administered 5 mins prior to naloxone injection measured up to 20 mins; format: functional, organism-based
[2] = biological target: Delta-type opioid receptor (Homo sapiens, UniProt P41143); assay: Antagonist activity at human DOR expressed in CHO cell membranes assessed as inhibition of CYM51010-induced [35S]-GTPgammaS binding preincubated for 5 mins followed by CYM51010 and [35S]-GTPgammaS addition measured after 80 mins; format: functional; conditions: cho
Chain of Delta-type opioid receptor (P41143 whole entry): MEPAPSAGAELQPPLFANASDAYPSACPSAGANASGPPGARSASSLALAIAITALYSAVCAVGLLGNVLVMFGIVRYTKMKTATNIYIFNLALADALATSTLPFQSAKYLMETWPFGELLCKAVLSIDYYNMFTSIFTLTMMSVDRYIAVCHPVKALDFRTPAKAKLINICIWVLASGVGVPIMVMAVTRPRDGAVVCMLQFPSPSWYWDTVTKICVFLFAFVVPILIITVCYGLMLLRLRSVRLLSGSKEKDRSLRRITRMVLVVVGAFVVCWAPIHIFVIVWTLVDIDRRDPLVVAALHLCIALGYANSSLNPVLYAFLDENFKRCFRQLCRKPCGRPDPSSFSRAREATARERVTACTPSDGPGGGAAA
Outline: (§1)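 Membranes from CHO cells stably expressing human opioid receptor (N-terminal tagged) were preincubated 5 min with antagonist concentration curves, then given 1 µM CYM51010 and 0.1 nM 35S-GTPγS; 30°C, 80 min, GF/B filtration, scintillation counting. Normalized to CYM51010 alone (100%) and vehicle (0%). Fits: 1-site for MOR/DOR (IC50), 2-site for MDOR (IC50HIGH). N = 3-4, duplicate, mean ± SEM.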

[3] = biological target: Kappa-type opioid receptor (Homo sapiens) (UniProt P41145); assay: Antagonist activity at human KOR expressed in CHO cell membranes assessed as inhibition of U50488-induced [35S]-GTPgammaS binding preincubated for 5 mins followed by U50488 and [35S]-GTPgammaS addition measured after 80 mins; format: functional
Chain of Kappa-type opioid receptor (Homo sapiens) (P41145 whole entry): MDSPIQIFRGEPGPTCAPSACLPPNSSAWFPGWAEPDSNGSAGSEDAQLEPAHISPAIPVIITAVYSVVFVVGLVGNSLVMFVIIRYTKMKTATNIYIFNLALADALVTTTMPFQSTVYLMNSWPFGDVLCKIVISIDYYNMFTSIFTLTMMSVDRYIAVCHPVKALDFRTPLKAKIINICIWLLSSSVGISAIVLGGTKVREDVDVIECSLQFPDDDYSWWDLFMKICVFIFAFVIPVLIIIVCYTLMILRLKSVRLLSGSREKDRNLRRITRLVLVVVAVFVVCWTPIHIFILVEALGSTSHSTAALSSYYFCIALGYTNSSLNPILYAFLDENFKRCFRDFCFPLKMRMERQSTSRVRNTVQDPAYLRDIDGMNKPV
Outline: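 KOR-CHO membranes (human receptor, N-terminal tag), antagonist concentration curve preincubated 5 min, then 1 µM U50,488 plus 0.1 nM 35S-GTPγS added. Incubated 30°C, 80 min; filtration and scintillation counting. Vehicle 0.1% DMSO in assay buffer with 0.1% BSA. Normalized to agonist alone (100%) and vehicle (0%). One-site curve fit; N = 3 independent experiments in duplicate.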

Mus musculus [4] = assay: Reduction in morphine dependence expression in acute morphine dependence ICR mouse model assessed as reduction in GI output at 1 nmol, icv up to 20 mins; format: functional, organism-based
Outline: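 Acute dependence: morphine 100 mg/kg sc, then naloxone 10 mg/kg ip 4 h later. 1 nmol icv or vehicle given 5 min before naloxone; one control arm had no naloxone. Mice observed 20 min in plexiglass cylinders; jumps counted, then urine and feces weighed.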

Mus musculus [5] = organism: Mus musculus; assay: Antinociceptive activity in CD1 mouse assessed as reduction in morphine-induced nociception at 10 nmol pretreated for 5 mins followed by morphine injection measured up to 2 hrs by tail flick assay; format: functional, organism-based
Outline: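 Male CD-1 mice received 10 nmol icv (vehicle 2% DMSO/10% Tween80/88% water), 5 min before sc agonist. SNC80 was 10 mg/kg in 20% DMSO/10% Tween80/70% saline; morphine was given in saline. 52°C tail flick, 10 s cutoff, recorded over a 2 h time course; experimenter blinded.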

[6] = biological target: Opioid receptors; mu & delta (Homo sapiens, UniProt P41143+P35372); assay: Displacement of [3H]-diprenorphine from human mu-delta opioid receptor heterodimer expressed in CHO cell membranes at high site fraction after 80 mins by scintillation counting analysis relative to control
Chain of Opioid receptors; mu & delta (P35372 whole entry, looked up): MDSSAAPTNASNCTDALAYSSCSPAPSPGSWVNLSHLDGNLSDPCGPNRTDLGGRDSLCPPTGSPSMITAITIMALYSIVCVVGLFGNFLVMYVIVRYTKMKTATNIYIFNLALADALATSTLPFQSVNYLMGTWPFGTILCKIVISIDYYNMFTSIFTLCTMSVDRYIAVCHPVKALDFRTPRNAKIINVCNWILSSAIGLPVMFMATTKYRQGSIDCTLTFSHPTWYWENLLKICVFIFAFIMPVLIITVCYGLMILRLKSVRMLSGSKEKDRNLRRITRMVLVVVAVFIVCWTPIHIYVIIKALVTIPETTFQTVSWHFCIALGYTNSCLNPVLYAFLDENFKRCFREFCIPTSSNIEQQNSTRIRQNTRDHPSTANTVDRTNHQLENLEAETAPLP
Chain of Opioid receptors; mu & delta (P41143 whole entry, looked up): as the sequence (P41143 whole entry) above

Mu-type opioid receptor = Mu-type opioid receptor (Homo sapiens, UniProt P35372); assay: Antagonist activity at human MOR expressed in CHO cell membranes assessed as inhibition of CYM51010-induced [35S]-GTPgammaS binding preincubated for 5 mins followed by CYM51010 and [35S]-GTPgammaS addition measured after 80 mins; format: functional; conditions: cho; outline: as §1
Chain of Mu-type opioid receptor (P35372 whole entry): as the sequence (P35372 whole entry, looked up) above

For `N[C@@H](Cc1ccc(O)cc1)C(=O)N1Cc2ccccc2C[C@@H]1C(=O)NCC(=O)NCCCCC(=O)N[C@H](CCCCNC(=O)CCCCNC(=O)CNC(=O)[C@@H](Cc1cccc2ccccc12)NC(=O)[C@H](Cc1ccccc1)NC(=O)[C@@H]1CCCN1C(=O)[C@@H](N)Cc1ccc(O)cc1)C(=O)O`, the Activity (Mus musculus [1]) was “Active”, the IC50 [2] was 0.076 µM and the inhibition [3] was “inactive”. The Activity (Mus musculus [4]) was “Active”, the Activity (Mus musculus [5]) was “Active” and the Imax [6] was 11%. The IC50 (Mu-type opioid receptor) was greater than 1 µM.
